Data taken from ChEMBL document CHEMBL1926569, “Novel (E)-1-(4-methyl-2-(alkylamino)thiazol-5-yl)-3-arylprop-2-en-1-ones as potent antimicrobial agents” (2011).
Converted amounts (≈) assume the structure as drawn.

Tests used:
Staphylococcus aureus [1] = assay: Antibacterial activity against Staphylococcus aureus ATCC 6538 after 24 hrs by microdilution method; type: functional; settings: ATCC 6538, 24 h
Procedure, shortened: (§1)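 Broth microdilution in 96-well plates. Bacterial suspensions were adjusted in sterile saline to 1.0 × 10⁵ CFU/ml, prepared daily and kept at 4 °C. Compound was added to LB broth with 1.0 × 10⁴ CFU per well and shaken at 160 rpm for 24 h at […] (so in the source). MIC is the lowest concentration with no visible growth under a binocular microscope. OD655 was also read. Duplicate, repeated three times.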

Bacillus cereus [2] = assay: Antibacterial activity against clinical isolate of Bacillus cereus after 24 hrs by microdilution method; type: functional; procedure, shortened: as §1
Micrococcus flavus [3] = assay: Antibacterial activity against Micrococcus flavus ATCC 10240 after 24 hrs by microdilution method; type: functional; settings: ATCC 10240, 24 h; procedure, shortened: as §1
Listeria monocytogenes [4] = assay: Antibacterial activity against Listeria monocytogenes NCTC 7973 after 24 hrs by microdilution method; type: functional; settings: NCTC 7973, 24 h; procedure, shortened: as §1
Pseudomonas aeruginosa [5] = assay: Antibacterial activity against Pseudomonas aeruginosa ATCC 27853 after 24 hrs by microdilution method; type: functional; settings: ATCC 27853, 24 h; procedure, shortened: as §1
Salmonella typhimurium [6] = assay: Antibacterial activity against Salmonella Typhimurium ATCC 13311 after 24 hrs by microdilution method; type: functional, Salmonella enterica subsp. enterica serovar Typhimurium; settings: Salmonella enterica, ATCC 13311, 24 h; procedure, shortened: as §1
Escherichia coli [7] = assay: Antibacterial activity against Escherichia coli ATCC 35210 after 24 hrs by microdilution method; type: functional; settings: ATCC 35210, 24 h; procedure, shortened: as §1
Enterococcus faecalis [8] = assay: Antibacterial activity against Enterococcus faecalis isolated from human after 24 hrs by microdilution method; type: functional; procedure, shortened: as §1
Staphylococcus aureus [9] = assay: Antibacterial activity against Staphylococcus aureus ATCC 6538 incubated for 24 hrs followed by serial sub-cultivation for 24 hrs by microdilution method; type: functional; settings: ATCC 6538, 24 h
Procedure, shortened: (§2)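 MBC: after the 24 h LB broth microdilution (1.0 × 10⁴ CFU per well, 160 rpm), wells were serially sub-cultured into fresh broth plates and incubated a further 24 h. MBC is the lowest concentration with no visible growth, taken as 99.5% killing of the original inoculum. Duplicate, repeated three times.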

Bacillus cereus [10] = assay: Antibacterial activity against clinical isolate of Bacillus cereus incubated for 24 hrs followed by serial sub-cultivation for 24 hrs by microdilution; type: functional; procedure, shortened: as §2
Micrococcus flavus [11] = assay: Antibacterial activity against Micrococcus flavus ATCC 10240 incubated for 24 hrs followed by serial sub-cultivation for 24 hrs by microdilution; type: functional; settings: ATCC 10240, 24 h; procedure, shortened: as §2
Listeria monocytogenes [12] = assay: Antibacterial activity against Listeria monocytogenes NCTC 7973 incubated for 24 hrs followed by serial sub-cultivation for 24 hrs by microdilution; type: functional; settings: NCTC 7973, 24 h; procedure, shortened: as §2
Pseudomonas aeruginosa [13] = assay: Antibacterial activity against Pseudomonas aeruginosa ATCC 27853 incubated for 24 hrs followed by serial sub-cultivation for 24 hrs by microdilution; type: functional; settings: ATCC 27853, 24 h; procedure, shortened: as §2
Salmonella typhimurium [14] = assay: Antibacterial activity against Salmonella Typhimurium ATCC 13311 incubated for 24 hrs followed by serial sub-cultivation for 24 hrs by microdilution; type: functional, Salmonella enterica subsp. enterica serovar Typhimurium; settings: Salmonella enterica, ATCC 13311, 24 h; procedure, shortened: as §2
Escherichia coli [15] = assay: Antibacterial activity against Escherichia coli ATCC 35210 incubated for 24 hrs followed by serial sub-cultivation for 24 hrs by microdilution; type: functional; settings: ATCC 35210, 24 h; procedure, shortened: as §2
Enterococcus faecalis [16] = assay: Antibacterial activity against Enterococcus faecalis isolated from human incubated for 24 hrs followed by serial sub-cultivation for 24 hrs by microdilution; type: functional; procedure, shortened: as §2
Aspergillus ochraceus [17] = assay: Antifungal activity against Aspergillus ochraceus ATCC 12066 after 72 hrs by serial dilution technique; type: functional; settings: ATCC 12066, 72 h
Procedure, shortened: (§3)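 Modified microdilution in 96-well plates. Fungi were kept on malt agar at 4 °C. Spores were washed off in sterile 0.85% saline with 0.1% Tween 80. Compounds were dissolved at 1 mg/ml in 5% DMSO with 0.1% Tween 80 and added to malt broth with inoculum. Plates were shaken at 160 rpm for 72 h at 28 °C. Duplicate, repeated three times.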

Aspergillus niger [18] = assay: Antifungal activity against Aspergillus niger ATCC 6275 after 72 hrs by serial dilution technique; type: functional; settings: ATCC 6275, 72 h; procedure, shortened: as §3
Aspergillus flavus [19] = assay: Antifungal activity against Aspergillus flavus ATCC 9643 after 72 hrs by serial dilution technique; type: functional; settings: ATCC 9643, 72 h; procedure, shortened: as §3
Talaromyces funiculosus [20] = assay: Antifungal activity against Penicillium funiculosum ATCC 36839 after 72 hrs by serial dilution technique; type: functional; settings: ATCC 36839, 72 h; procedure, shortened: as §3
Penicillium ochrochloron [21] = assay: Antifungal activity against Penicillium ochrochloron ATCC 9112 after 72 hrs by serial dilution technique; type: functional; settings: ATCC 9112, 72 h; procedure, shortened: as §3
Trichoderma viride [22] = assay: Antifungal activity against Trichoderma viride IAM 5061 after 72 hrs by serial dilution technique; type: functional; settings: IAM 5061, 72 h; procedure, shortened: as §3
Candida albicans [23] = assay: Antifungal activity against Candida albicans isolated from human after 72 hrs by serial dilution technique; type: functional; procedure, shortened: as §3
Aspergillus ochraceus [24] = assay: Antifungal activity against Aspergillus ochraceus ATCC 12066 incubated for 72 hrs followed by serial sub-cultivation for 72 hrs by serial dilution technique; type: functional; settings: ATCC 12066, 72 h
Procedure, shortened: (§4)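 MFC: material from 72 h malt broth microdilution wells was serially sub-cultured into fresh broth plates and incubated a further 72 h at 28 °C. Fungicidal concentration is taken from growth after sub-culture. Duplicate, repeated three times.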

Aspergillus fumigatus [25] = assay: Antifungal activity against Aspergillus fumigatus isolated from human incubated for 72 hrs followed by serial sub-cultivation for 72 hrs by serial dilution technique; type: functional; procedure, shortened: as §4
Aspergillus niger [26] = assay: Antifungal activity against Aspergillus niger ATCC 6275 incubated for 72 hrs followed by serial sub-cultivation for 72 hrs by serial dilution technique; type: functional; settings: ATCC 6275, 72 h; procedure, shortened: as §4
Aspergillus flavus [27] = assay: Antifungal activity against Aspergillus flavus ATCC 9643 incubated for 72 hrs followed by serial sub-cultivation for 72 hrs by serial dilution technique; type: functional; settings: ATCC 9643, 72 h; procedure, shortened: as §4
Talaromyces funiculosus [28] = assay: Antifungal activity against Penicillium funiculosum ATCC 36839 incubated for 72 hrs followed by serial sub-cultivation for 72 hrs by serial dilution technique; type: functional; settings: ATCC 36839, 72 h; procedure, shortened: as §4
Penicillium ochrochloron [29] = assay: Antifungal activity against Penicillium ochrochloron ATCC 9112 incubated for 72 hrs followed by serial sub-cultivation for 72 hrs by serial dilution technique; type: functional; settings: ATCC 9112, 72 h; procedure, shortened: as §4
Trichoderma viride [30] = assay: Antifungal activity against Trichoderma viride IAM 5061 incubated for 72 hrs followed by serial sub-cultivation for 72 hrs by serial dilution technique; type: functional; settings: IAM 5061, 72 h; procedure, shortened: as §4
Candida albicans [31] = assay: Antifungal activity against Candida albicans isolated from human incubated for 72 hrs followed by serial sub-cultivation for 72 hrs by serial dilution technique; type: functional; procedure, shortened: as §4
Pseudomonas aeruginosa [32] = assay: Ratio of ampicillin MIC to compound MIC for Pseudomonas aeruginosa ATCC 27853; type: functional
Aspergillus ochraceus [33] = assay: Ratio of bifonazole to compound for Aspergillus ochraceus ATCC 12066; type: functional
Aspergillus niger [34] = assay: Ratio of bifonazole to compound for Aspergillus niger ATCC 6275; type: functional
Talaromyces funiculosus [35] = assay: Ratio of bifonazole to compound for Penicillium funiculosum ATCC 36839; type: functional
Penicillium ochrochloron [36] = assay: Ratio of bifonazole to compound for Penicillium ochrochloron ATCC 9112; type: functional
Trichoderma viride [37] = assay: Ratio of bifonazole to compound for Trichoderma viride IAM 5061; type: functional
Candida albicans [38] = assay: Ratio of bifonazole to compound for Candida albicans isolated from human; type: functional
Aspergillus ochraceus [39] = assay: Ratio of ketoconazole to compound for Aspergillus ochraceus ATCC 12066; type: functional
Aspergillus fumigatus [40] = assay: Ratio of ketoconazole to compound for Aspergillus fumigatus isolated from human; type: functional
Penicillium ochrochloron [41] = assay: Ratio of ketoconazole to compound for Penicillium ochrochloron ATCC 9112; type: functional
Candida albicans [42] = assay: Ratio of ketoconazole to compound for Candida albicans isolated from human; type: functional
Aspergillus ochraceus [43] = assay: Antifungal activity against Aspergillus ochraceus after 72 hrs by serial dilution technique

MIC (Staphylococcus aureus [1]): 66.2 µM (≈ 20 µg/mL)
MIC (Bacillus cereus [2]): 66.2 µM (≈ 20 µg/mL)
MIC (Micrococcus flavus [3]): 31.3 µM (≈ 9.47 µg/mL)
MIC (Listeria monocytogenes [4]): 82.8 µM (≈ 25 µg/mL)
MIC (Pseudomonas aeruginosa [5]): 82.8 µM (≈ 25 µg/mL)
MIC (Salmonella typhimurium [6]): 33.1 µM (≈ 10 µg/mL)
MIC (Escherichia coli [7]): 82.8 µM (≈ 25 µg/mL)
MIC (Enterococcus faecalis [8]): 82.8 µM (≈ 25 µg/mL)
MIC (Aspergillus ochraceus [17]): 66.2 µM (≈ 20 µg/mL)
MIC (Aspergillus niger [18]): 49.7 µM (≈ 15 µg/mL)
MIC (Aspergillus flavus [19]): 66.2 µM (≈ 20 µg/mL)
MIC (Talaromyces funiculosus [20]): 33.1 µM (≈ 10 µg/mL)
MIC (Penicillium ochrochloron [21]): 66.2 µM (≈ 20 µg/mL)
MIC (Trichoderma viride [22]): 33.1 µM (≈ 10 µg/mL)
MIC (Candida albicans [23]): 33.1 µM (≈ 10 µg/mL)
MIC (Aspergillus ochraceus [43]): 49.7 µM (≈ 15 µg/mL)
SMILES: CCNc1nc(C)c(C(=O)/C=C/c2ccccc2OC)s1
MBC (Staphylococcus aureus [9]): 99.3 µM (≈ 30 µg/mL)
MBC (Bacillus cereus [10]): 82.8 µM (≈ 25 µg/mL)
MBC (Micrococcus flavus [11]): 82.8 µM (≈ 25 µg/mL)
MBC (Listeria monocytogenes [12]): 116 µM (≈ 35 µg/mL)
MBC (Pseudomonas aeruginosa [13]): 99.3 µM (≈ 30 µg/mL)
MBC (Salmonella typhimurium [14]): 82.8 µM (≈ 25 µg/mL)
MBC (Escherichia coli [15]): 82.8 µM (≈ 25 µg/mL)
MBC (Enterococcus faecalis [16]): 82.8 µM (≈ 25 µg/mL)
MFC (Aspergillus ochraceus [24]): 82.8 µM (≈ 25 µg/mL)
MFC (Aspergillus fumigatus [25]): 66.2 µM (≈ 20 µg/mL)
MFC (Aspergillus niger [26]): 66.2 µM (≈ 20 µg/mL)
MFC (Aspergillus flavus [27]): 82.8 µM (≈ 25 µg/mL)
MFC (Talaromyces funiculosus [28]): 66.2 µM (≈ 20 µg/mL)
MFC (Penicillium ochrochloron [29]): 82.8 µM (≈ 25 µg/mL)
MFC (Trichoderma viride [30]): 66.2 µM (≈ 20 µg/mL)
MFC (Candida albicans [31]): 66.2 µM (≈ 20 µg/mL)
Ratio (Pseudomonas aeruginosa [32]): 10
Ratio (Aspergillus ochraceus [33]): 10
Ratio (Aspergillus niger [34]): 10
Ratio (Talaromyces funiculosus [35]): 10
Ratio (Penicillium ochrochloron [36]): 10
Ratio (Trichoderma viride [37]): 10
Ratio (Candida albicans [38]): 10
Ratio (Aspergillus ochraceus [39]): 10
Ratio (Aspergillus fumigatus [40]): 10
Ratio (Penicillium ochrochloron [41]): 10
Ratio (Candida albicans [42]): 10
